The test system of series [1] is Influenza A virus. The experiment in a line: Antiviral activity against Influenza A virus (A/Perth/16/2009(H3N2)) infected in MDCK cells assessed as inhibition of virus-induced cytopathic effect by cell-based neutral red uptake assay. The series is classed as functional, organism-based.
In series [2] the test system is Influenza A virus. The experiment in a line: Antiviral activity against Influenza A virus (A/duck/Minnesota/1525/1981(H5N1)) infected in MDCK cells assessed as inhibition of virus-induced cytopathic effect by cell-based neutral red uptake assay. It is filed as functional, organism-based.
The subject of series [3] is Influenza A virus. The series can be described thus: Antiviral activity against Influenza A virus (A/California/07/2009(H1N1)) infected in MDCK cells assessed as inhibition of virus-induced cytopathic effect by cell-based neutral red uptake assay. It is filed as functional, organism-based. (In general: Damage to the host cells serves as the signal in cytopathic effect assays.)

For series [4], the system named is Influenza B virus. The experiment in a line: Antiviral activity against Influenza B virus (B/Florida/4/2006) infected in MDCK cells assessed as inhibition of virus-induced cytopathic effect by cell-based neutral red uptake assay. It is filed as functional. As to conditions: B/Florida/4/2006, MDCK.
The subject of series [5] is MDCK. The series can be described thus: (§1) Cytotoxicity against MDCK cells. It is filed as cell-based, Canis lupus familiaris. As to conditions: dog, mdck. The essentials:
(§2)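 Cytotoxicity was measured in uninfected wells run alongside the antiviral plates, across eight half-log dilutions in MEM. Cells were stained with neutral red, and the extracted dye was read at 540 nm. CC₅₀, the concentration giving 50% cytotoxicity, was obtained by regression, and values are reported in μM.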

Series [6] can be described thus: Selectivity index, ratio of CC50 for MDCK cells to EC50 for Influenza A virus (A/California/07/2009(H1N1)). Conditions: dog, read-out: Ratio CC50/EC50. The series is classed as toxicity, cell-based.
Series [7] can be described thus: Selectivity index, ratio of CC50 for MDCK cells to EC50 for Influenza A virus (A/duck/Minnesota/1525/1981(H5N1)). The series is classed as toxicity, cell-based. Conditions: dog, read-out: Ratio CC50/EC50.
Series [8] in a line: Selectivity index, ratio of CC50 for MDCK cells to EC50 for Influenza B virus (B/Florida/4/2006). It is filed as toxicity, cell-based. As to conditions: dog, read-out: Ratio CC50/EC50.
A short description of series [9]: Antiviral activity against SARS coronavirus Urbani infected in MDCK cells assessed as inhibition of virus-induced cytopathic effect by cell-based neutral red uptake assay. The series is classed as functional. As to conditions: Severe acute respiratory syndrome-related coronavirus.
The test system of series [10] is K562. The series can be described thus: Cytotoxicity against human K562 cells assessed as cell growth at 10 uM after 48 hrs by SRB assay relative to control. The series is classed as functional. As to conditions: K562, 48 h, read-out: Activity. The essentials:
(§3)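 This was the NCI primary screen, with compound added once at 10⁻⁵ M and cultures incubated for 48 h. The endpoint was sulforhodamine B protein staining. Results are expressed as percent growth of treated cells relative to untreated control cells.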
(In SRB staining, fixed cells bind dye roughly in proportion to their protein.)

Series [11] relates to T47D. The experiment in a line: Cytotoxicity against human T47D cells assessed as cell growth at 10 uM after 48 hrs by SRB assay relative to control. It is filed as functional. As to conditions: read-out: Activity. An outline of the steps:
(§4)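 Single-dose NCI screen: compound at 10⁻⁵ M added to tumor cell cultures and incubated for 48 h. The SRB protein-binding dye end point was read spectrophotometrically. Results are percent growth of treated cells relative to untreated controls.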

For series [12], the system named is CCRF-CEM. The experiment in a line: Cytotoxicity against human CCRF-CEM cells assessed as cell growth at 10 uM after 48 hrs by SRB assay relative to control. The series is classed as functional. As to conditions: read-out: Activity. An outline of the steps: as §3
For series [13], the system named is Trypanosoma brucei gambiense. The series can be described thus: Antitrypanosomal activity against bloodstream form of Trypanosoma brucei gambiense Feo assessed as parasite growth inhibition after 72 hrs by resazurin-based fluorescence assay. It is filed as functional, organism-based. The essentials:
(§5)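 Bloodstream forms of strain 90-13 or Feo were grown in HMI9 with 10% FCS at 37 °C under 5% CO₂. Log-phase parasites were seeded at 10⁵ cells/ml and exposed for 72 h to 10–0.625 μg/ml drug from DMSO stocks, with DMSO as control. Resazurin was added at 45 μM final, and fluorescence was read 4 h later. IC₅₀ was taken from the dose–response curve as the mean of three independent experiments.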
On the technique in general: The colour change of resazurin is a common sign of viable cells or microbes.

For series [14], the system named is Trypanosoma brucei brucei. The experiment in a line: Antitrypanosomal activity against bloodstream form of Trypanosoma brucei brucei 90-13 assessed as parasite growth inhibition after 72 hrs by resazurin-based fluorescence assay. As to conditions: 90-13, 72 h. The series is classed as functional, organism-based. The essentials:
as §5

Series [15] has as its system UO-31. The experiment in a line: Cytotoxicity against human UO31 cells assessed as cell growth at 10 uM after 48 hrs by SRB assay relative to control. It is filed as functional. As to conditions: UO-31, 48 h, read-out: Activity. An outline of the steps: as §4
Series [16] in a line: Selectivity index, ratio of CC50 for MDCK cells to EC50 for Influenza A virus (A/Perth/16/2009(H3N2)). The series is classed as toxicity, cell-based. As to conditions: dog, read-out: Ratio CC50/EC50.
Series [17] concerns HOP-92. The experiment in a line: Cytotoxicity against human HOP92 cells assessed as cell growth at 10 uM after 48 hrs by SRB assay relative to control. It is filed as functional. As to conditions: HOP-92, 48 h, read-out: Activity. The essentials: as §3
Series [18] in a line: Selectivity index, ratio of CC50 for MDCK cells to EC50 for SARS coronavirus Urbani. The series is classed as toxicity, cell-based. Conditions: dog, read-out: Ratio CC50/EC50.
The subject of series [19] is Trypanosoma cruzi. The series can be described thus: Antitrypanosomal activity against […] form of Trypanosoma cruzi Y infected in monkey […] cells assessed as parasite growth inhibition after 15 hrs by trypan blue staining-based hemocytometric analysis. It is filed as functional, organism-based.
Series [20] is described as follows: as §1. It is filed as cell-based, Canis lupus familiaris. Conditions: dog, MDCK cells. The essentials:
as §2

Turning to `CCN1CCN(CN2C(=O)SC(N3N=C(c4ccc5ccccc5c4)CC3c3ccc(Cl)cc3)C2=O)CC1` (configuration not stated), the EC50 in [1] was above 2.37 µM; in [2] it was 4.38 µM; in series [3], 4.01 µM; in series [4], 4.01 µM; in series [9], above 16.8 µM. Further, the CC50 in series [5] is 2.37 µM. In addition, the selectivity ratio in [6] is 1.1; in series [7], 1.4; in [8], 2.1.
Consider `CC(=O)N1CCN(CN2C(=O)SC(N3N=C(c4ccc5ccccc5c4)CC3c3ccc(Cl)cc3)C2=O)CC1` (configuration not stated), for which the growth at 10 µM in [10] stood at 76.4%.
Regarding `COc1ccc(C2CC(c3ccc4ccccc4c3)=NN2C(=O)/C=C2\SC(=O)NC2=O)cc1` (configuration not stated), the growth at 10 µM in series [11] was 78.7%.
As for `COc1ccc(NC(=O)CN2C(=O)S/C(=C\C(=O)N3N=C(c4ccc5ccccc5c4)CC3c3ccc(OC)cc3)C2=O)cc1` (configuration not stated), the growth at 10 µM in series [12] stood at 74.7%.
As to `COc1ccc(C2CC(c3ccc4ccccc4c3)=NN2C2SC(=O)NC2=O)cc1` (configuration not stated), the EC50 in [1] is 4.31 µM; in [2], 7.9 µM; in series [3], 9.82 µM; in series [4], 4.55 µM; in series [9], above 23.5 µM. In addition, the IC50 in series [13] worked out at 6.66 µM; in [14] it was 13.9 µM. This compound also came in with a CC50 in series [5] of 6.23 µM. Further, the selectivity ratio in series [6] came out at 1.1; in [7], 1.6; in series [8], 1.8; in series [16], 1.4. Besides, the growth at 10 µM in series [15] came to 77.5%.
As for `O=C1NC(=O)C(N2N=C(c3ccc4ccccc4c3)CC2c2ccc(Cl)cc2)S1` (configuration not stated), the EC50 in [1] was 2.84 µM; in series [2] it was 5.21 µM; in series [3], 4.27 µM; in [4], 3.08 µM; in [9] it was above 23.2 µM. The selectivity ratio amounted to 1 in series [6], 1.2 in series [7], 1.6 in [8] and 1 in series [16]. The growth at 10 µM in series [17] is 74.9%.
As to `COc1ccc(C2CC(c3ccc4ccccc4c3)=NN2C2SC(=O)N(CC(=O)Nc3ccc(C)cc3)C2=O)cc1` (configuration not stated), the EC50 was 53.1 µM in series [1]; 21.8 µM in [2]; 142 µM in [3]; 79.7 µM in series [4]; above 313 µM in [9]. In addition, the CC50 in [5] was above 74.4 µM. For the same compound, the selectivity ratio in [6] was 1.6; in [7] it was above 16.3; in series [8], 2.1; in [16], 1.4. Moreover, the growth at 10 µM in series [15] is 76.6%.
Regarding `Cc1ccc(NC(=O)CN2C(=O)SC(N3N=C(c4ccc5ccccc5c4)CC3c3ccc(Cl)cc3)C2=O)cc1` (configuration not stated), the EC50 in [1] was above 13.3 µM; in [2], 51 µM; in [3] it was 54.5 µM; in series [4], 35.1 µM; in [9], above 351 µM. Further, the half-inhibitory concentration (IC50) in series [13] worked out at 2.53 µM; in series [14], 5.43 µM. The compound further returned a CC50 in series [5] above 13.3 µM. In addition, the selectivity ratio in [6] was 1.3; in series [7], 1.1; in series [8], 1.3.
As for `COc1ccc(NC(=O)CN2C(=O)SC(N3N=C(c4ccc5ccccc5c4)CC3c3ccc(Cl)cc3)C2=O)cc1` (configuration not stated), the EC50 in series [1] was 18.8 µM; in [2] it was 179 µM; in series [3], 120 µM; in series [4], 95.7 µM; in series [9], above 342 µM. In addition, the IC50 amounted to 6.1 µM in series [13] and 11.3 µM in series [14]. In series [5], this compound had a CC50 above 25.6 µM. In addition, the selectivity ratio in series [6] amounted to 1.5; in series [7], 1.5; in series [8] it was 1.4; in series [16], 1.3.
For `COc1ccc(C2CC(c3ccc4ccccc4c3)=NN2C2SC(=O)N(CN3CCCCC3)C2=O)cc1` (configuration not stated), the growth at 10 µM in series [17] came to 69.5%.
In the case of `COc1ccc(C2CC(c3ccc4ccccc4c3)=NN2C2SC(=O)N(CN3CCN(C(C)=O)CC3)C2=O)cc1` (configuration not stated), in [15], the growth at 10 µM is 82.2%.
Take `COc1ccc(C2CC(c3ccc4ccccc4c3)=NN2C2SC(=O)N(CN3CCN(Cc4ccccc4)CC3)C2=O)cc1` (configuration not stated): the EC50 in series [1] is above 6.6 µM; in series [2] it was above 24.8 µM; in [3] it was 13.7 µM; in [4], 57.8 µM; in [9], 21.5 µM. Also, in series [5], the CC50 was determined as 6.6 µM. Also, the selectivity ratio in series [6] amounted to 1.1; in [8] it was 1; in [18] it was 1.6. Moreover, in [15], the growth at 10 µM worked out at 74.5%.
Take `CCC1SC(N/N=C\CSc2ccccc2)=NC1=O` (configuration not stated): the IC50 in [19] worked out at 0.3 µM.
With `N=C(N)c1ccc(OCCCCCOc2ccc(C(=N)N)cc2)cc1` [PENTAMIDINE], in series [13], the IC50 stood at 0.0053 µM.
Consider `NC(=O)c1ncn([C@@H]2O[C@H](CO)[C@@H](O)[C@H]2O)n1` [RIBAVIRIN], for which the EC50 came to 18.4 µM in series [1], 18.4 µM in series [2] and 23.8 µM in series [3]. This compound showed a CC50 in series [20] above 324 µM.

One may read the EC50 as the concentration giving half of the maximal effect. For orientation: CC50 means the concentration giving 50% cytotoxicity. As usually defined, the IC50 is the point on the concentration scale where inhibition reaches its midpoint.
